In brackets after ≈: the same amount, converted by molar mass. Starred links: 1 amine or outer side, 2 acyl side, 3 side chain; linkers in the order of their positions; H or OH if unused. Positions of bridges follow the written chain, without caps; N, C: chain ends. Non-standard residues stand in square brackets, D forms with d. Residues, ends and D or L forms follow the SMILES beside them. *: point of attachment. hTyr(3S-OH,4S-OH,3'-OSO3H) = N[C@H](C(=O)O)[C@H](O)[C@@H](O)c1ccc(O)c(OS(=O)(=O)O)c1; Orn(4R-OH,5R-OH) = O=C([C@H](C[C@@H](O)[C@@H](O)N[*:3])N[*:1])[*:2]; Pro(3S-OH,4S-Me) = C[C@H]1CN[C@H](C(=O)O)[C@H]1O; X1 = CCCCCOc1ccc(-c2cc(-c3ccc(C(=O)*)cc3)no2)cc1; Gln(3R-OH) = NC(=O)C[C@@H](O)[C@H](N)C(=O)O; Hyp = O=C(O)[C@@H]1C[C@@H](O)CN1
Key:
Format in all cases: functional
Aspergillus terreus = experiment: Antifungal activity against Aspergillus terreus NBRC 33026 after 48 hrs by broth microdilution method; details: NBRC 33026, 48 h
Outline: (§1)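 CLSI M27-A2 (yeasts) / M38-A (moulds) broth microdilution in RPMI 1640 buffered to pH 7.0 with 0.165 M MOPS. Malassezia furfur got the same medium supplemented with glucose, bile salts, glycerol, glycerol monostearate and Tween 20. Final inoculum 0.65 × 10^3–2.5 × 10^3 CFU/ml for yeasts and 0.87 × 10^4–3.8 × 10^4 CFU/ml for filamentous fungi. Incubation at 35°C except M. racemosus and F. solani, which were held at 30°C.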

Cryptococcus neoformans [1] = experiment: Antifungal activity against Cryptococcus neoformans TIMM 0354 after 72 hrs by broth microdilution method; details: TIMM 0354, 72 h
Outline: (§2)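 CLSI M27-A2 (yeasts) or M38-A (A. fumigatus) broth microdilution in RPMI 1640 buffered to pH 7.0 with 0.165 M MOPS. Final inocula were 0.65–2.5 × 10^3 CFU/ml for yeasts and 0.87–3.8 × 10^4 CFU/ml for filamentous fungi. Incubation was at 35°C for about 48 h (72 h for C. neoformans). MIC was the lowest concentration giving a prominent (~50%) turbidity drop versus growth control; amphotericin B required complete inhibition.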

Candida albicans [2] = experiment: Antifungal activity against Candida albicans ATCC 24433 after 48 hrs by broth microdilution method; details: ATCC 24433, 48 h; outline: as §2
Candida tropicalis [3] = experiment: Antifungal activity against Candida tropicalis clinical isolates after 48 hrs by broth microdilution method
Outline: (§3)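 Clinical isolates from Japanese hospitals or culture collections were tested by broth microdilution in RPMI 1640-MOPS. Inoculum was 0.57 × 10^3–2.5 × 10^3 CFU/ml for yeasts and 0.4 × 10^4–3.3 × 10^4 CFU/ml for filamentous fungi. Incubation was at 35°C for about 48 h, or 72 h where footnoted. Results were summarised as MIC range, MIC50 and MIC90.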

Candida parapsilosis [4] = experiment: Antifungal activity against Candida parapsilosis NBRC 10219 after 48 hrs by broth microdilution method; details: Lodderomyces parapsilosis, NBRC 10219, 48 h; outline: as §2
Candida albicans [5] = experiment: Antifungal activity against Candida albicans clinical isolates after 48 hrs by broth microdilution method; outline: as §3
Trichophyton rubrum = experiment: Antifungal activity against Trichophyton rubrum NBRC 5467 after 72 hrs by broth microdilution method; details: NBRC 5467, 72 h; outline: as §1
Saccharomyces cerevisiae = experiment: Antifungal activity against Saccharomyces cerevisiae ATCC 24657 after 48 hrs by broth microdilution method; details: ATCC 24657, 48 h; outline: as §1
Cryptococcus neoformans [6] = experiment: Antifungal activity against Cryptococcus neoformans ATCC 90112 after 72 hrs by broth microdilution method; details: ATCC 90112, 72 h; outline: as §2
Aspergillus flavus = experiment: Antifungal activity against Aspergillus flavus NBRC 6343 after 48 hrs by broth microdilution method; details: NBRC 6343, 48 h; outline: as §1
Candida albicans [7] = experiment: Antifungal activity against Candida albicans ATCC 90028 after 48 hrs by broth microdilution method; details: ATCC 90028, 48 h; outline: as §1
Mucor racemosus = experiment: Antifungal activity against Mucor racemosus NBRC5403 after 24 hrs by broth microdilution method; details: NBRC5403, 24 h
Pichia kudriavzevii = experiment: Antifungal activity against Candida krusei IFO 0584 after 48 hrs by broth microdilution method; details: IFO 0584, 48 h; outline: as §1
Candida albicans [8] = experiment: Antifungal activity against Candida albicans ATCC MYA-1003 after 47 hrs by broth microdilution method; details: ATCC MYA-1003, 47 h
Outline: (§4)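 Fluconazole-resistant or susceptible-dose-dependent ATCC C. albicans strains were tested by CLSI M27-A2 broth microdilution in RPMI 1640–0.165 M MOPS, pH 7.0, with a final inoculum of 1.1–1.5 × 10^3 CFU/ml at 35°C for about 47 h. MIC was the lowest concentration with a prominent (~50%) turbidity decrease relative to growth control; amphotericin B was read at complete inhibition.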

Candida albicans [9] = experiment: Antifungal activity against Candida albicans ATCC 64124 after 47 hrs by broth microdilution method; details: ATCC 64124, 47 h; outline: as §4
Aspergillus fumigatus [10] = experiment: Antifungal activity against Aspergillus fumigatus ATCC 16424 after 48 hrs by broth microdilution method; details: ATCC 16424, 48 h; outline: as §2
Scedosporium boydii = experiment: Antifungal activity against Pseudallescheria boydii NBRC 32229 after 72 hrs by broth microdilution method; details: NBRC 32229, 72 h; outline: as §1
Aspergillus fumigatus [11] = experiment: Antifungal activity against Aspergillus fumigatus IFM 46895 after 48 hrs by broth microdilution method; details: IFM 46895, 48 h; outline: as §1
Nakaseomyces glabratus = experiment: Antifungal activity against Candida glabrata clinical isolates after 48 hrs by broth microdilution method; outline: as §3
Candida parapsilosis [12] = experiment: Antifungal activity against Candida parapsilosis clinical isolates after 48 hrs by broth microdilution method; details: Lodderomyces parapsilosis
Outline: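 Japanese hospital Candida isolates were tested by CLSI M27-A2 broth microdilution in RPMI 1640–MOPS, pH 7.0, with inocula of 0.57–2.5 × 10^3 CFU/ml at 35°C for about 48 h. Inocula came from 24-h potato dextrose agar cultures. MIC was the lowest concentration with about 50% turbidity reduction versus growth control (complete inhibition for amphotericin B). Range, MIC50 and MIC90 were reported.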

Candida tropicalis [13] = experiment: Antifungal activity against Candida tropicalis IFO 1400 after 48 hrs by broth microdilution method; details: IFO 1400, 48 h; outline: as §1
Lichtheimia corymbifera = experiment: Antifungal activity against Absidia corymbifera NBRC 4009 after 24 hrs by broth microdilution method; details: NBRC 4009, 24 h; outline: as §1
Cryptococcus neoformans [14] = experiment: Antifungal activity against Cryptococcus neoformans clinical isolates after 72 hrs by broth microdilution method; outline: as §3
[15] = tested on: Meyerozyma guilliermondii; experiment: Antifungal activity against Candida guilliermondii clinical isolates after 48 hrs by broth microdilution method; outline: as §3
Fusarium solani = experiment: Antifungal activity against Fusarium solani IFO 31093 after 48 hrs by broth microdilution method; details: IFO 31093, 48 h; outline: as §1

## CCCCCOc1ccc(-c2cc(-c3ccc(C(=O)N[C@H]4C[C@@H](O)[C@@H](O)NC(=O)[C@@H]5[C@@H](O)[C@@H](C)CN5C(=O)[C@H]([C@H](O)CC(N)=O)NC(=O)[C@H]([C@H](O)[C@@H](O)c5ccc(O)c(OS(=O)(=O)O)c5)NC(=O)[C@@H]5C[C@@H](O)CN5C(=O)[C@H]([C@@H](C)O)NC4=O)cc3)no2)cc1 [MICAFUNGIN] (X1-[Orn(4R-OH,5R-OH)]T[Hyp][hTyr(3S-OH,4S-OH,3'-OSO3H)][Gln(3R-OH)][Pro(3S-OH,4S-Me)]; lactam 1-C)
Aspergillus terreus
  MFC: > 64 µg/mL
  MIC: 0.0313 µg/mL (≈ 0.0246 µM)
Cryptococcus neoformans [1]
  MFC: > 64 µg/mL
  MIC: > 64 µg/mL
Candida albicans [2]
  MFC: 0.25 µg/mL (≈ 0.197 µM)
  MIC: 0.0313 µg/mL (≈ 0.0246 µM)
Candida tropicalis [3]
  MIC: 0.0625 µg/mL (≈ 0.0492 µM)
  MIC50: 0.0625 µg/mL (≈ 0.0492 µM)
  MIC90: 0.125 µg/mL (≈ 0.0984 µM)
Candida parapsilosis [4]
  MFC: > 32 µg/mL
  MIC: 2 µg/mL (≈ 1.57 µM)
Candida albicans [5]
  MIC50: 0.0625 µg/mL (≈ 0.0492 µM)
  MIC90: 0.125 µg/mL (≈ 0.0984 µM)
Trichophyton rubrum
  MFC: > 64 µg/mL
  MIC: 0.0313 µg/mL (≈ 0.0246 µM)
Saccharomyces cerevisiae
  MFC: 1 µg/mL (≈ 0.787 µM)
  MIC: 0.5 µg/mL (≈ 0.394 µM)
Cryptococcus neoformans [6]
  MFC: > 64 µg/mL
  MIC: > 64 µg/mL
Aspergillus flavus
  MFC: > 64 µg/mL
  MIC: 0.0625 µg/mL (≈ 0.0492 µM)
Candida albicans [7]
  MFC: 0.125 µg/mL (≈ 0.0984 µM)
  MIC: 0.0313 µg/mL (≈ 0.0246 µM)
Mucor racemosus
  MFC: > 64 µg/mL
  MIC: 32 µg/mL (≈ 25.2 µM)
Pichia kudriavzevii
  MFC: 0.25 µg/mL (≈ 0.197 µM)
  MIC: 0.125 µg/mL (≈ 0.0984 µM)
Candida albicans [8]
  MIC: 0.125 µg/mL (≈ 0.0984 µM)
Candida albicans [9]
  MIC: 0.0625 µg/mL (≈ 0.0492 µM)
Aspergillus fumigatus [10]
  MFC: > 64 µg/mL
  MIC: 0.0313 µg/mL (≈ 0.0246 µM)
Scedosporium boydii
  MFC: > 64 µg/mL
  MIC: 0.5 µg/mL (≈ 0.394 µM)
Aspergillus fumigatus [11]
  MFC: > 64 µg/mL
  MIC: 0.0313 µg/mL (≈ 0.0246 µM)
Nakaseomyces glabratus
  MIC50: 0.0625 µg/mL (≈ 0.0492 µM)
  MIC90: 0.0625 µg/mL (≈ 0.0492 µM)
Candida parapsilosis [12]
  MIC50: 2 µg/mL (≈ 1.57 µM)
  MIC90: 4 µg/mL (≈ 3.15 µM)
Candida tropicalis [13]
  MFC: > 64 µg/mL
  MIC: 0.0625 µg/mL (≈ 0.0492 µM)
Lichtheimia corymbifera
  MFC: > 64 µg/mL
  MIC: 32 µg/mL (≈ 25.2 µM)
Cryptococcus neoformans [14]
  MIC: > 64 µg/mL
  MIC50: > 64 µg/mL
  MIC90: > 64 µg/mL
[15]
  MIC50: 1 µg/mL (≈ 0.787 µM)
  MIC90: 1 µg/mL (≈ 0.787 µM)
Fusarium solani
  MFC: > 64 µg/mL
  MIC: > 64 µg/mL

## OC(Cn1cncn1)(Cn1cncn1)c1ccc(F)cc1F [FLUCONAZOLE]
Aspergillus terreus
  MFC: > 64 µg/mL
  MIC: > 64 µg/mL
Cryptococcus neoformans [1]
  MFC: > 64 µg/mL
  MIC: 2 µg/mL (≈ 6.53 µM)
Candida albicans [2]
  MFC: > 64 µg/mL
  MIC: 0.125 µg/mL (≈ 0.408 µM)
Candida tropicalis [3]
  MIC50: 0.5 µg/mL (≈ 1.63 µM)
  MIC90: 1 µg/mL (≈ 3.27 µM)
Candida parapsilosis [4]
  MFC: > 64 µg/mL
  MIC: 1 µg/mL (≈ 3.27 µM)
Candida albicans [5]
  MIC: 0.125 µg/mL (≈ 0.408 µM)
  MIC50: 0.125 µg/mL (≈ 0.408 µM)
  MIC90: 0.25 µg/mL (≈ 0.816 µM)
Trichophyton rubrum
  MFC: > 64 µg/mL
  MIC: 0.25 µg/mL (≈ 0.816 µM)
Saccharomyces cerevisiae
  MFC: > 64 µg/mL
  MIC: 8 µg/mL (≈ 26.1 µM)
Cryptococcus neoformans [6]
  MFC: > 64 µg/mL
  MIC: 1 µg/mL (≈ 3.27 µM)
Aspergillus flavus
  MFC: > 64 µg/mL
  MIC: > 64 µg/mL
Candida albicans [7]
  MFC: > 64 µg/mL
  MIC: 0.125 µg/mL (≈ 0.408 µM)
Mucor racemosus
  MFC: > 64 µg/mL
  MIC: > 64 µg/mL
Pichia kudriavzevii
  MFC: 64 µg/mL (≈ 209 µM)
  MIC: 32 µg/mL (≈ 104 µM)
Candida albicans [8]
  MIC: 64 µg/mL (≈ 209 µM)
Candida albicans [9]
  MIC: > 64 µg/mL
Aspergillus fumigatus [10]
  MFC: > 64 µg/mL
  MIC: > 64 µg/mL
Scedosporium boydii
  MFC: > 64 µg/mL
  MIC: 16 µg/mL (≈ 52.2 µM)
Aspergillus fumigatus [11]
  MFC: > 64 µg/mL
  MIC: > 64 µg/mL
Candida parapsilosis [12]
  MIC50: 0.5 µg/mL (≈ 1.63 µM)
  MIC90: 1 µg/mL (≈ 3.27 µM)
Candida tropicalis [13]
  MFC: > 64 µg/mL
  MIC: 2 µg/mL (≈ 6.53 µM)
Lichtheimia corymbifera
  MFC: > 64 µg/mL
  MIC: > 64 µg/mL
Cryptococcus neoformans [14]
  MIC50: 2 µg/mL (≈ 6.53 µM)
  MIC90: 4 µg/mL (≈ 13.1 µM)
[15]
  MIC50: 4 µg/mL (≈ 13.1 µM)
  MIC90: 8 µg/mL (≈ 26.1 µM)
Fusarium solani
  MFC: > 64 µg/mL
  MIC: > 64 µg/mL
